Measured values from ChEMBL document CHEMBL1759837, “Studies on chemical modification and biology of a natural product, gambogic acid (III): determination of the essential pharmacophore for biological activity” (Eur J Med Chem, 2011).
The source made the active and inactive calls. The rule behind the calls is not given here.

Legend:
HepG2 [1] = experiment: Induction of apoptosis in human HepG2 cells assessed as decrease in pro-caspase-3 expression at 1 uM after 24 hrs by Western blot analysis; type: functional, cell-based
Outline: (§1)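 HepG2 cells treated 24 h at 1, 2 or 4 µM. Lysed in Tris-Cl pH 6.8 buffer containing SDS, glycerol, β-mercaptoethanol, PMSF and aprotinin; cleared at 12 000 × g, 15 min, 4 °C. Protein measured by BCA. Samples run on 15% SDS-PAGE, transferred to PVDF, probed overnight at 4 °C with primary antibodies against bcl-2, bax and pro-caspase-3, then IRDye 800 secondary 1 h at 37 °C.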

HepG2 [2] = experiment: Induction of apoptosis in human HepG2 cells assessed as appearance of apoptotic bodies at 1 to 4 uM after 24 hrs using DAPI staining by fluorescent microscopy; type: functional, cell-based
Outline: (§2)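 HepG2 cells seeded at 1 × 10⁵ cells/well and treated 24 h at 1, 2 or 4 µM. Living cells first viewed under inverted light microscope (×200). Cells then fixed 20 min in 4% paraformaldehyde, stained 10 min with DAPI (1 mg/ml) and examined by fluorescence microscopy (×400, 340 nm excitation) for nuclear changes and apoptotic bodies.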

[3] = system: Heps hepatoma (Mus musculus); experiment: Antitumor activity against murine Heps hepatoma cells transplanted in Kunming mouse assessed as tumor growth inhibition at 50 mg/kg, iv administered 24 hrs after tumor implantation one dose per two day for total of four treatment measured after 24 hrs last postdose relative to control
HepG2 [4] = experiment: Induction of apoptosis in human HepG2 cells assessed as cell distortion at 4 uM after 24 hrs using by inverted light microscopy; type: functional, cell-based; outline: as §2
HepG2 [5] = experiment: Cell cycle arrest in human HepG2 cells assessed as accumulation at G2/M phase at 4 uM after 24 hrs using propidium iodide by Flow cytometry; type: functional, cell-based
Outline: (§3)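 HepG2 cells synchronised by 24 h serum starvation, then treated 24 h at 1, 2 or 4 µM. Cells fixed overnight in 70% ethanol at 4 °C and stained 15 min at 37 °C in the dark with hypotonic PI solution (0.1% sodium citrate, 0.1% Triton X-100, 0.05 mg/ml PI, 0.01 mg/ml RNase). DNA content measured by flow cytometry.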

HepG2 [6] = experiment: Induction of apoptosis in human HepG2 cells assessed as decrease in pro-caspase-3 expression at 4 uM after 24 hrs by Western blot analysis; type: functional, cell-based; outline: as §1
Mus musculus [7] = experiment: Toxicity in Kunming mouse xenografted with human HepG2 cells assessed as change in body weight at 25 mg/kg, iv administered 24 hrs after tumor implantation one dose per two day for total of four treatment measured after 24 hrs last postdose (reference value: 20.20 +/- 1.14 g); type: organism-based; set-up: dose 25 mg/kg, route intravenous; conditions: in vivo
HepG2 [8] = experiment: Induction of apoptosis in human HepG2 cells assessed as cell membrane blebbing and shrinkage at 4 uM after 24 hrs using by inverted light microscopy; type: functional, cell-based; outline: as §2
Mus musculus [9] = experiment: Toxicity in Kunming mouse xenografted with human HepG2 cells assessed as change in body weight at 12.5 mg/kg, iv administered 24 hrs after tumor implantation one dose per two day for total of four treatment measured after 24 hrs last postdose (reference value: 20.20 +/- 1.99 g); type: organism-based; set-up: dose 12.5 mg/kg, route intravenous; conditions: in vivo
HepG2 [10] = experiment: Induction of apoptosis in human HepG2 cells assessed as appearance of necrosis at 4 uM after 24 hrs by light microscopy; type: functional, cell-based; outline: as §2
HepG2 [11] = experiment: Induction of apoptosis in human HepG2 cells assessed as pre-necrotic cells at 1 uM after 24 hrs using annexin V-propidium iodide staining by flow cytometry (reference value: 0.5%); type: functional
HepG2 [12] = experiment: Induction of apoptosis in human HepG2 cells assessed as decrease in bcl-2 expression at 1 uM after 24 hrs by Western blot analysis; type: functional, cell-based; outline: as §1
HepG2 [13] = experiment: Induction of apoptosis in human HepG2 cells assessed as effect on bax protein expression at 4 uM after 24 hrs by Western blot analysis; type: functional, cell-based; outline: as §1
[14] = system: Heps hepatoma (Mus musculus); experiment: Antitumor activity against murine Heps hepatoma cells transplanted in Kunming mouse assessed as tumor growth inhibition at 25 mg/kg, iv administered 24 hrs after tumor implantation one dose per two day for total of four treatment measured after 24 hrs last postdose relative to control
[15] = system: Heps hepatoma (Mus musculus); experiment: Antitumor activity against murine Heps hepatoma cells transplanted in iv dosed Kunming mouse assessed as tumor growth inhibition administered 24 hrs after tumor implantation one dose per two day for total of four treatment measured after 24 hrs last postdose
Mus musculus [16] = experiment: Toxicity in Kunming mouse xenografted with human HepG2 cells assessed as irritation on vein vascular at 12.5 to 50 mg/kg, iv administered 24 hrs after tumor implantation one dose per two day for total of four treatment measured after 24 hrs last postdose; type: organism-based; set-up: dose 12.5-50 mg/kg, route intravenous; conditions: in vivo
HepG2 [17] = experiment: Induction of apoptosis in human HepG2 cells assessed as viable cells at 4 uM after 24 hrs using annexin V-propidium iodide staining by flow cytometry (reference value: 93.2%); type: functional; conditions: HepG2, 24 h, read-out: Activity
HepG2 [18] = experiment: Induction of apoptosis in human HepG2 cells assessed as pre-necrotic cells at 4 uM after 24 hrs using annexin V-propidium iodide staining by flow cytometry (reference value: 0.5%); type: functional
HepG2 [19] = experiment: Induction of apoptosis in human HepG2 cells assessed as late apoptotic cells at 4 uM after 24 hrs using annexin V-propidium iodide staining by flow cytometry (reference value: 3.4%); type: functional
HepG2 [20] = experiment: Induction of apoptosis in human HepG2 cells assessed as late apoptotic cells at 2 uM after 24 hrs using annexin V-propidium iodide staining by flow cytometry (reference value: 3.4%); type: functional
Mus musculus [21] = experiment: Toxicity in Kunming mouse xenografted with human HepG2 cells assessed as change in body weight at 50 mg/kg, iv administered 24 hrs after tumor implantation one dose per two day for total of four treatment measured after 24 hrs last postdose (reference value: 19.10 +/- 1.29 g); conditions: in vivo
HepG2 [22] = experiment: Induction of apoptosis in human HepG2 cells assessed as decrease in bcl-2 expression at 4 uM after 24 hrs by Western blot analysis; type: functional, cell-based; outline: as §1
HepG2 [23] = experiment: Induction of apoptosis in human HepG2 cells assessed as effect on bax protein expression at 1 uM after 24 hrs by Western blot analysis; type: functional, cell-based; outline: as §1
HepG2 [24] = experiment: Induction of apoptosis in human HepG2 cells assessed as nuclear condensation at 1 to 4 uM after 24 hrs using DAPI staining by fluorescent microscopy; type: functional, cell-based; outline: as §2
HepG2 [25] = experiment: Induction of apoptosis in human HepG2 cells assessed as large proportion of cell became round in shape at 4 uM after 24 hrs […] by inverted light microscopy; type: functional, cell-based; outline: as §2
SMMC-7721 = experiment: Antiproliferative activity against human SMMC7721 cells after 24 hrs by MTT assay; type: functional, cell-based; conditions: SMMC-7721, 24 h
Outline: (§4)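 Cells grown at 37 °C in humidified 5% CO2 with benzylpenicillin and streptomycin. Compounds came from 0.01 mol/L DMSO stocks and were tested at eight two-fold dilutions in triplicate, with medium-only controls, for 24 h. MTT absorbance was read at 570 nm. Survival = A_treatment/A_control × 100. IC50 is the concentration giving 50% viability inhibition, as the mean of two separate experiments.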

[26] = system: Heps hepatoma (Mus musculus); experiment: Antitumor activity against murine Heps hepatoma cells transplanted in Kunming mouse assessed as tumor growth inhibition at 12.5 mg/kg, iv administered 24 hrs after tumor implantation one dose per two day for total of four treatment measured after 24 hrs last postdose relative to control
BGC-823 = experiment: Antiproliferative activity against human BGC823 cells after 24 hrs by MTT assay; type: functional, cell-based; conditions: BGC-823, 24 h; outline: as §4
HepG2 [27] = experiment: Induction of apoptosis in human HepG2 cells assessed as decrease in pro-caspase-3 expression at 2 uM after 24 hrs by Western blot analysis; type: functional, cell-based; outline: as §1
HepG2 [28] = experiment: Induction of apoptosis in human HepG2 cells assessed as activation of caspase 3 at 1 to 4 uM after 24 hrs by colorimetric assay relative to control; type: functional
Outline: (§5)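 Kit colorimetric caspase-3 test. HepG2 cells treated at 1, 2 or 4 µM for 24 h at 37 °C, then lysed on ice 20 min and centrifuged. Supernatant containing 200 µg total protein incubated with Ac-DEVD-pNA 4 h at 37 °C; absorbance read at 405 nm. Fold activity = OD treated / OD control; mean ± SD, t-test.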

HepG2 [29] = experiment: Antiproliferative activity against human HepG2 cells after 24 hrs by MTT assay; type: functional, cell-based; conditions: HepG2, 24 h
Outline: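 Tetrazolium MTT viability test; cells exposed to compound 24 h, absorbance read at 570 nm. Survival ratio = A treated / A control × 100%; IC50 is the concentration giving 50% loss of viability. Eight concentrations in two-fold dilutions, triplicate wells, mean of two separate experiments. Compounds dissolved in DMSO (0.01 mol/L stock); control wells received medium only.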

HepG2 [30] = experiment: Induction of apoptosis in human HepG2 cells assessed as effect on bax protein expression at 2 uM after 24 hrs by Western blot analysis; type: functional, cell-based; outline: as §1
HepG2 [31] = experiment: Induction of apoptosis in human HepG2 cells assessed as pre-necrotic cells at 2 uM after 24 hrs using annexin V-propidium iodide staining by flow cytometry (reference value: 0.5%); type: functional
HepG2 [32] = experiment: Induction of apoptosis in human HepG2 cells assessed as activation of caspase 3 after 24 hrs by colorimetric assay; type: functional, cell-based; outline: as §5
HepG2 [33] = experiment: Induction of apoptosis in human HepG2 cells assessed as early apoptotic cells at 4 uM after 24 hrs using annexin V-propidium iodide staining by flow cytometry (reference value: 3%); type: functional
HepG2 [34] = experiment: Cell cycle arrest in human HepG2 cells assessed as accumulation at G2/M phase at 1 uM after 24 hrs using propidium iodide by Flow cytometry; type: functional, cell-based; outline: as §3
HepG2 [35] = experiment: Induction of apoptosis in human HepG2 cells assessed as late apoptotic cells at 1 uM after 24 hrs using annexin V-propidium iodide staining by flow cytometry (reference value: 3.4%); type: functional
HepG2 [36] = experiment: Cell cycle arrest in human HepG2 cells assessed as accumulation at G2/M phase at 2 uM after 24 hrs using propidium iodide by Flow cytometry; type: functional, cell-based; outline: as §3
HepG2 [37] = experiment: Induction of apoptosis in human HepG2 cells assessed as viable cells at 1 uM after 24 hrs using annexin V-propidium iodide staining by flow cytometry (reference value: 93.2%); type: functional; conditions: HepG2, 24 h, read-out: Activity
MCF7 = experiment: Antiproliferative activity against human MCF7 cells after 24 hrs by MTT assay; type: functional, cell-based; conditions: MCF7, 24 h; outline: as §4
HepG2 [38] = experiment: Induction of apoptosis in human HepG2 cells assessed as viable cells at 2 uM after 24 hrs using annexin V-propidium iodide staining by flow cytometry (reference value: 93.2%); type: functional; conditions: HepG2, 24 h, read-out: Activity
HepG2 [39] = experiment: Induction of apoptosis in human HepG2 cells assessed as early apoptotic cells at 2 uM after 24 hrs using annexin V-propidium iodide staining by flow cytometry (reference value: 3%); type: functional
HepG2 [40] = experiment: Induction of apoptosis in human HepG2 cells assessed as decrease in bcl-2 expression at 2 uM after 24 hrs by Western blot analysis; type: functional, cell-based; outline: as §1
HepG2 [41] = experiment: Induction of apoptosis in human HepG2 cells assessed as early apoptotic cells at 1 uM after 24 hrs using annexin V-propidium iodide staining by flow cytometry (reference value: 3%); type: functional
HepG2 [42] = experiment: Induction of apoptosis in human HepG2 cells assessed as induction of cell integrity at 1 uM after 24 hrs by light microscopy; type: functional, cell-based; outline: as §2
HepG2 [43] = experiment: Induction of apoptosis in human HepG2 cells assessed as bright condensed chromatin in nuclei at 1 uM after 24 hrs by fluorescence microscopy

## CC(C)=CCC12OC(C)(C)C3CC(C=C4C(=O)c5c(O)cccc5OC431)C2=O (stereo unspecified)
HepG2 [1]
  Activity: Active
HepG2 [2]
  Activity: Active
[3]
  inhibition in vivo at 50 mg/kg: 49.2%
HepG2 [4]
  Activity: Active
HepG2 [5]
  Activity: Active
HepG2 [6]
  Activity: Active
Mus musculus [7]
  Activity: 29.4 g
HepG2 [8]
  Activity: Active
Mus musculus [9]
  Activity: 26.3 g
HepG2 [10]
  Activity: Active
HepG2 [11]
  Activity: 0.8%
HepG2 [12]
  Activity: Active
HepG2 [13]
  Activity: inactive
[14]
  inhibition in vivo at 25 mg/kg: 32.3%
[15]
  inhibition: Dose-dependent effect
Mus musculus [16]
  Activity: Non-toxic
HepG2 [17]
  viability at 4 µM: 68.2%
HepG2 [18]
  Activity: 1.1%
HepG2 [19]
  Activity: 7.4%
HepG2 [20]
  Activity: 8.1%
Mus musculus [21]
  Activity: 24.7 g
HepG2 [22]
  Activity: Active
HepG2 [23]
  Activity: inactive
HepG2 [24]
  Activity: Active
HepG2 [25]
  Activity: Active
SMMC-7721
  IC50: 8.06 µM
[26]
  inhibition in vivo at 12.5 mg/kg: 14.9%
BGC-823
  IC50: 3.59 µM
HepG2 [27]
  Activity: Active
HepG2 [28]
  fold change (FC): 3
HepG2 [29]
  IC50: 2.37 µM
HepG2 [30]
  Activity: inactive
HepG2 [31]
  Activity: 1.1%
HepG2 [32]
  Activity: Dose-dependent effect
HepG2 [33]
  Activity: 23.3%
HepG2 [34]
  Activity: Active
HepG2 [35]
  Activity: 4.8%
HepG2 [36]
  Activity: Active
HepG2 [37]
  viability at 1 µM: 86.3%
MCF7
  IC50: 9.16 µM
HepG2 [38]
  viability at 2 µM: 71.9%
HepG2 [39]
  Activity: 18.9%
HepG2 [40]
  Activity: Active
HepG2 [41]
  Activity: 8.1%
HepG2 [42]
  Activity: Active
HepG2 [43]
  Activity: Active
